ChEMBL document CHEMBL4270565, “Design, synthesis and antimicrobial evaluation of propylene-tethered ciprofloxacin-isatin hybrids” (Eur J Med Chem, 2018)
Values after ≈ are worked out from the molar mass of the structure shown.

Assays:
[1] = system: Klebsiella aerogenes; experiment: Antibacterial activity against Enterobacter aerogenes ATCC 13048 after 18 to 24 hrs by two-fold serial dilution method; assay type: functional
Summary of the method: (§1)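 Agar two-fold dilution MIC. Compounds were dissolved in 0.1 N NaOH and water, then serially diluted in melted Mueller-Hinton agar, with top concentrations starting at 128. Plates were inoculated at about 10 cfu and incubated at 35 °C for 18–24 h. MIC was taken as the lowest concentration giving 90% inhibition of growth.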

[2] = system: Klebsiella pneumoniae; experiment: Antibacterial activity against extended-spectrum beta-lactamase deficient Klebsiella pneumoniae 15-2 after 18 to 24 hrs by two-fold serial dilution method; assay type: functional; summary of the method: as §1
[3] = system: Providencia rettgeri; experiment: Antibacterial activity against Providencia rettgeri ATCC 31052 after 18 to 24 hrs by two-fold serial dilution method; assay type: functional; summary of the method: as §1
[4] = system: Enterobacter cloacae; experiment: Antibacterial activity against Enterobacter cloacae ATCC 43560 after 18 to 24 hrs by two-fold serial dilution method; assay type: functional
[5] = system: Stenotrophomonas maltophilia; experiment: Antibacterial activity against Stenotrophomonas maltophilia ATCC 13636 after 18 to 24 hrs by two-fold serial dilution method; assay type: functional; summary of the method: as §1
[6] = system: Enterococcus faecalis; experiment: Antibacterial activity against Enterococcus faecalis ATCC 29212 after 18 to 24 hrs by two-fold serial dilution method; assay type: functional; summary of the method: as §1
[7] = system: Proteus vulgaris; experiment: Antibacterial activity against Proteus vulgaris ATCC 29905 after 18 to 24 hrs by two-fold serial dilution method; assay type: functional; summary of the method: as §1
[8] = system: Staphylococcus epidermidis; experiment: Antibacterial activity against methicillin-resistant Staphylococcus epidermidis 13-3 after 18 to 24 hrs by two-fold serial dilution method; assay type: functional
Summary of the method: (§2)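 Agar two-fold serial dilution in Mueller-Hinton agar. Strains came from the Chinese Center for Disease Control and Prevention. Compounds were dissolved in 0.1 N NaOH and water, then diluted in melted agar to final levels stepping down from 128. Plates were inoculated with bacterial cfu and incubated at 35 C for 18–24 h. MIC is the lowest concentration giving 90% growth inhibition.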

[9] = system: Proteus mirabilis; experiment: Antibacterial activity against Proteus mirabilis 13-1 after 18 to 24 hrs by two-fold serial dilution method; assay type: functional; summary of the method: as §1
[10] = system: Acinetobacter calcoaceticus; experiment: Antibacterial activity against Acinetobacter calcoaceticus ATCC 19606 after 18 to 24 hrs by two-fold serial dilution method; assay type: functional; summary of the method: as §1
[11] = system: Enterococcus faecium; experiment: Antibacterial activity against Enterococcus faecium ATCC 700221 after 18 to 24 hrs by two-fold serial dilution method; assay type: functional; summary of the method: as §1
[12] = system: Escherichia coli; experiment: Antibacterial activity against extended-spectrum beta-lactamase harboring Escherichia coli ATCC 35218 after 18 to 24 hrs by two-fold serial dilution method; assay type: functional; summary of the method: as §2
[13] = system: Morganella morganii; experiment: Antibacterial activity against Morganella morganii ATCC 25830 after 18 to 24 hrs by two-fold serial dilution method; assay type: functional; summary of the method: as §1
[14] = system: Staphylococcus epidermidis; experiment: Antibacterial activity against methicillin-sensitive Staphylococcus epidermidis ATCC 12228 after 18 to 24 hrs by two-fold serial dilution method; assay type: functional; summary of the method: as §1
[15] = system: Escherichia coli; experiment: Antibacterial activity against extended-spectrum beta-lactamase deficient Escherichia coli ATCC 25922 after 18 to 24 hrs by two-fold serial dilution method; assay type: functional; summary of the method: as §1
[16] = system: Staphylococcus aureus; experiment: Antibacterial activity against methicillin-resistant Staphylococcus aureus ATCC 33591 after 18 to 24 hrs by two-fold serial dilution method; assay type: functional; summary of the method: as §2
[17] = system: Klebsiella pneumoniae; experiment: Antibacterial activity against extended-spectrum beta-lactamase harboring Klebsiella pneumoniae ATCC 700603 after 18 to 24 hrs by two-fold serial dilution method; assay type: functional; summary of the method: as §2
[18] = system: Pseudomonas aeruginosa; experiment: Antibacterial activity against Pseudomonas aeruginosa ATCC 27853 after 18 to 24 hrs by two-fold serial dilution method; assay type: functional; summary of the method: as §1
[19] = system: Enterococcus faecium; experiment: Antibacterial activity against Enterococcus faecium 13-7 after 18 to 24 hrs by two-fold serial dilution method; assay type: functional; summary of the method: as §1
[20] = system: Staphylococcus aureus; experiment: Antibacterial activity against methicillin-sensitive Staphylococcus aureus ATCC 29213 after 18 to 24 hrs by two-fold serial dilution method; assay type: functional; summary of the method: as §2
[21] = system: Enterococcus faecalis; experiment: Antibacterial activity against Enterococcus faecalis ATCC 51299 after 18 to 24 hrs by two-fold serial dilution method; assay type: functional; summary of the method: as §1
[22] = system: Mycobacterium tuberculosis; experiment: Antimycobacterial activity against Mycobacterium tuberculosis H37Rv after 7 days; assay type: functional; settings: 168 h
Summary of the method: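 Rapid direct susceptibility test in 48-well plates. Two-fold dilutions of compound from DMSO stocks were mixed with an equal volume of bacterial suspension. Medium-only wells served as growth controls and water-only wells as no-growth controls. Plates were sealed and held at 37 C in a humid box, and controls were checked at 3 days. MIC (90% growth inhibition) was read visually by high-magnification observation of the cells and re-read at 7 days.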

[23] = system: Citrobacter freundii; experiment: Antibacterial activity against extended-spectrum beta-lactamase harboring Citrobacter freundii ATCC 43864 after 18 to 24 hrs by two-fold serial dilution method; assay type: functional; summary of the method: as §2
[24] = Cytotoxicity against African green monkey Vero cells assessed as reduction in cell viability after 72 hrs by MTT assay; assay type: cell-based; settings: chlorocebus sabaeus
Summary of the method: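 VERO cells were kept in MEM with Earle's salts and 10% FBS at 37 °C, 5% CO2. They were seeded in 96-well plates and allowed to recover for 24 h. Cells were then exposed to compounds in DMSO over a series from 1000 down to 4 for 72 h. Viability was read by MTT, and CC50 was calculated by Bliss analysis.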

[25] = system: Serratia marcescens; experiment: Antibacterial activity against Serratia marcescens ATCC 21074 after 18 to 24 hrs by two-fold serial dilution method; assay type: functional; summary of the method: as §1

| SMILES | MIC90 [1] [µg/mL] | MIC90 [2] [µg/mL] | MIC90 [3] [µg/mL] | MIC90 [4] [µg/mL] | MIC90 [5] [µg/mL] | MIC90 [6] [µg/mL] | MIC90 [7] [µg/mL] | MIC90 [8] [µg/mL] | MIC90 [9] [µg/mL] | MIC90 [10] [µg/mL] | MIC90 [11] [µg/mL] | MIC90 [12] [µg/mL] | MIC90 [13] [µg/mL] | MIC90 [14] [µg/mL] | MIC90 [15] [µg/mL] | MIC90 [16] [µg/mL] | MIC90 [17] [µg/mL] | MIC90 [18] [µg/mL] | MIC90 [19] [µg/mL] | MIC90 [20] [µg/mL] | also measured |
| --- | --- | --- | --- | --- | --- | --- | --- | --- | --- | --- | --- | --- | --- | --- | --- | --- | --- | --- | --- | --- | --- |
| Cc1ccc2c(c1)C(=O)C(=O)N2CCCOC(=O)c1cn(C2CC2)c2cc(N3CCN(CCCN4C(=O)C(=O)c5cc(C)ccc54)CC3)c(F)cc2c1=O | 128 (≈ 174 µM) | 64 (≈ 87.2 µM) | 128 (≈ 174 µM) | 32 (≈ 43.6 µM) | 128 (≈ 174 µM) | 64 (≈ 87.2 µM) | 64 (≈ 87.2 µM) | 128 (≈ 174 µM) | 64 (≈ 87.2 µM) | 64 (≈ 87.2 µM) | 128 (≈ 174 µM) | 8 (≈ 10.9 µM) | 64 (≈ 87.2 µM) | 32 (≈ 43.6 µM) | 8 (≈ 10.9 µM) | > 128 | 64 (≈ 87.2 µM) | 128 (≈ 174 µM) | > 128 | 64 (≈ 87.2 µM) | MIC90 [21]: > 128 µg/mL; MIC90 [22]: 50 µg/mL (≈ 68.1 µM); MIC90 [23]: 64 µg/mL (≈ 87.2 µM); CC50 at 72 h [24]: 64 µg/mL (≈ 87.2 µM); MIC90 [25]: > 128 µg/mL |
| CCO/N=C1\C(=O)N(CCCN2CCN(c3cc4c(cc3F)c(=O)c(C(=O)OCCCN3C(=O)/C(=N/OCC)c5cc(C)ccc53)cn4C3CC3)CC2)c2ccc(C)cc21 | 64 (≈ 78.1 µM) | 32 (≈ 39 µM) | 64 (≈ 78.1 µM) | 128 (≈ 156 µM) | 128 (≈ 156 µM) | 64 (≈ 78.1 µM) | 64 (≈ 78.1 µM) | 64 (≈ 78.1 µM) | 64 (≈ 78.1 µM) | 64 (≈ 78.1 µM) | 128 (≈ 156 µM) | 16 (≈ 19.5 µM) | 32 (≈ 39 µM) | 32 (≈ 39 µM) | 16 (≈ 19.5 µM) | 128 (≈ 156 µM) | 128 (≈ 156 µM) | 128 (≈ 156 µM) | > 128 | 64 (≈ 78.1 µM) | MIC90 [21]: 128 µg/mL (≈ 156 µM); MIC90 [22]: 50 µg/mL (≈ 61 µM); MIC90 [23]: 64 µg/mL (≈ 78.1 µM); CC50 at 72 h [24]: 64 µg/mL (≈ 78.1 µM); MIC90 [25]: 64 µg/mL (≈ 78.1 µM) |
| CO/N=C1\C(=O)N(CCCN2CCN(c3cc4c(cc3F)c(=O)c(C(=O)O)cn4C3CC3)CC2)c2ccccc21 | ≤ 0.03 | ≤ 0.03 | ≤ 0.03 | ≤ 0.03 | 0.06 (≈ 0.11 µM) | 0.5 (≈ 0.913 µM) | ≤ 0.03 | 2 (≈ 3.65 µM) | ≤ 0.03 | 0.5 (≈ 0.913 µM) | 8 (≈ 14.6 µM) | ≤ 0.03 | ≤ 0.03 | 0.125 (≈ 0.228 µM) | ≤ 0.03 | 0.25 (≈ 0.457 µM) | 0.5 (≈ 0.913 µM) | 1 (≈ 1.83 µM) | 32 (≈ 58.4 µM) | 0.125 (≈ 0.228 µM) | MIC90 [21]: 1 µg/mL (≈ 1.83 µM); MIC90 [22]: 0.39 µg/mL (≈ 0.712 µM); MIC90 [23]: ≤ 0.03 µg/mL; CC50 at 72 h [24]: 32 µg/mL (≈ 58.4 µM); MIC90 [25]: 0.06 µg/mL (≈ 0.11 µM) |
